Screening results: PubChem BioAssay, several laboratories
Hits are enriched below; roughly 2.1% of the tested compounds scored in any of these assays.
TNF death inh: inhibitors of TNF-alpha triggered necroptosis, primary screen, cell-based, Jurkat FADD-/-, single concentration. Jurkat FADD-/- TNF necroptosis rescue, ATP luminescence, 24 h; 0 = TNF only, 100 = no-TNF cells. activation (protection from cell death), % at 10 µM. hit rate 0.068% among 220,000;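 active = activation, meaning protection from cell death, of at least 50% relative to plate controls; inactive = activation below 50%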;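 note: necroptosis triggered by 40 ng/mL TNF-alpha added together with compound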
STAT1 inh: STAT1 signaling inhibitors, primary screen, cell-based, HTS, luciferase reporter; NIH 3T3 STAT1-luciferase reporter, IFN-gamma, luminescence; inhibition, % at 5.5 µM; hit rate 0.35% among 200,000;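 active = inhibition above a set limit, the mean inhibition across all tested compounds plus 3 SD, cut at about 34% in these data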
zVAD death inh: inhibitors of zVAD-triggered necroptosis, primary screen, L929 cells; L929 zVAD necroptosis rescue, ATP luminescence, 24 h; with zVAD 60 µM; viability rescue, % at 10 µM; hit rate 0.38% among 220,000; AID 1377, 2008;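 active = activation, scaled between plate controls, above about 75%, limit read from the data; inactive = activation under that limit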
STAT3 inh: IL-6 driven STAT3 reporter inhibitors, primary screen, U3A cells, luciferase, luminescence, MLSCN library; inhibition, % at 5.5 µM; hit rate 0.89% among 190,000; IL-6 STAT3-luciferase reporter; host cell line lacks STAT1;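 active = inhibition above the mean inhibition across all screened compounds plus 3 SD, cut at about 44% in these data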
STAT3 act: IL-6 driven STAT3 reporter potentiators, primary screen, U3A cells, luciferase, luminescence, MLSCN library. hit rate 0.91% among 190,000. activation (% of control), % at 5.6 µM. IL-6 STAT3-luciferase reporter; 100% = signal with IL-6 EC80 alone. AID 871, 2007;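 active = activation above the screen-wide mean of compound activation plus 3 SD, cut at about 130% in these data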
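System – human U3A cells carrying STAT3-luciferase construct · Probe or stimulus – Interleukin-6, 33 ng/mL · Schedule – compound 1 h, then IL-6 6 h at 37 °C · Signal – luminescence from STAT3-driven luciferase reporter · Evaluation – percent of IL-6-only median luminescence · Benchmarks – IL-6-only high control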
Numbers stand for hits.

What do the screens show for `CC(=O)Nc1nc(C)c(-c2csc(Nc3ccc(O)cc3)n2)s1`?
TNF death inh: inactive; STAT1 inh: inactive; zVAD death inh: 77; STAT3 inh: inactive; STAT3 act: inactive

What do the screens show for `Cc1nn(Cc2c(F)cccc2Cl)c(C)c1[N+](=O)[O-]`?
TNF death inh: 76.3; STAT1 inh: inactive; zVAD death inh: inactive; STAT3 inh: inactive; STAT3 act: inactive

Results for CN(C)c1ccc([C@@H]2[C@@H]([N+](=O)[O-])[C@H]3C=Cc4ccccc4N3[C@H]2C(=O)c2ccc(Cl)cc2)cc1 ?
TNF death inh: inactive; STAT1 inh: inactive; zVAD death inh: inactive; STAT3 inh: inactive; STAT3 act: 144.6

What do the screens show for `O=C(N/N=C/c1c[nH]c2ccccc12)c1ccn(Cc2ccc(Cl)cc2Cl)n1`?
TNF death inh: inactive; STAT1 inh: inactive; zVAD death inh: inactive; STAT3 inh: inactive; STAT3 act: 135.5

How did CCNS(=O)(=O)c1ccc(NC(=S)NCc2ccco2)cc1 do in these assays?
TNF death inh: inactive; STAT1 inh: inactive; zVAD death inh: inactive; STAT3 inh: inactive; STAT3 act: inactive

What do the screens show for `Cc1nc(N2CCN(c3ccccc3)CC2)nc2c1C(=O)CCC2`?
TNF death inh: inactive; STAT1 inh: inactive; zVAD death inh: inactive; STAT3 inh: inactive; STAT3 act: inactive

How did CCOC(=O)c1c(C)[nH]c(C2=NNC(=NC3CC3)SC2)c1C do in these assays?
TNF death inh: inactive; STAT1 inh: 61.2; zVAD death inh: inactive; STAT3 inh: 76.0; STAT3 act: inactive

Results for COc1ccc(C(=O)Nc2nnc(-c3cccs3)s2)cc1 ?
TNF death inh: inactive; STAT1 inh: inactive; zVAD death inh: inactive; STAT3 inh: inactive; STAT3 act: 156.9

Results for Cc1ccc2nc(NC(=O)c3ccc(OCC4CCCO4)cc3)sc2c1 (centres undefined) ?
TNF death inh: inactive; STAT1 inh: inactive; zVAD death inh: inactive; STAT3 inh: inactive; STAT3 act: inactive

Results for COc1cccc(C2CC(c3ccc(Cl)cc3Cl)Nc3nc(N)nn32)c1 (centres undefined) ?
TNF death inh: inactive; STAT1 inh: inactive; zVAD death inh: inactive; STAT3 inh: inactive; STAT3 act: inactive

How did Cc1cc(NCCCn2ccnc2)n2ncc(-c3ccc(Cl)cc3)c2n1 do in these assays?
TNF death inh: inactive; STAT1 inh: inactive; zVAD death inh: inactive; STAT3 inh: inactive; STAT3 act: 152

How did CNC(C)c1ccc(S(N)(=O)=O)cc1 (centres undefined) do in these assays?
TNF death inh: inactive; STAT1 inh: inactive; zVAD death inh: inactive; STAT3 inh: inactive; STAT3 act: inactive

What do the screens show for `COc1cc(NC(=O)c2cccnc2Sc2ccc(C)c(C)c2)cc(OC)c1OC`?
TNF death inh: inactive; STAT1 inh: inactive; zVAD death inh: inactive; STAT3 inh: inactive; STAT3 act: inactive

What do the screens show for `CCn1ncc(Br)c1C(=O)Nc1cccc(F)c1`?
TNF death inh: inactive; STAT1 inh: inactive; zVAD death inh: inactive; STAT3 inh: inactive; STAT3 act: inactive

How did Cc1cc(NCc2ccccc2)nc(N2CCOCC2)n1 do in these assays?
TNF death inh: inactive; STAT1 inh: inactive; zVAD death inh: inactive; STAT3 inh: inactive; STAT3 act: inactive

Results for Cc1cc(S(=O)(=O)Nc2c(C(=O)O)[nH]c3ccccc23)ccc1F ?
TNF death inh: inactive; STAT1 inh: inactive; zVAD death inh: inactive; STAT3 inh: inactive; STAT3 act: 135

Results for C/C(=N\Nc1nc2ccccc2[nH]1)c1ccc2c(c1)OCO2 ?
TNF death inh: inactive; STAT1 inh: inactive; zVAD death inh: inactive; STAT3 inh: inactive; STAT3 act: inactive

How did CC1=NN(c2ccccc2)C(=O)C1N=Nc1ccccc1 (centres undefined) do in these assays?
TNF death inh: inactive; STAT1 inh: inactive; zVAD death inh: inactive; STAT3 inh: inactive; STAT3 act: 133.4

How did Cn1c(=O)n(C)c2cc(C(N)=O)ccc21 do in these assays?
TNF death inh: inactive; STAT1 inh: inactive; zVAD death inh: inactive; STAT3 inh: inactive; STAT3 act: inactive

Results for COc1cc(/C=C/c2cc(C(F)(F)F)[nH]c(=O)n2)cc(OC)c1OC ?
TNF death inh: inactive; STAT1 inh: 46.2; zVAD death inh: inactive; STAT3 inh: inactive; STAT3 act: inactive

Results for COc1ccc(C(=O)C[n+]2cc(-c3ccc(OC)cc3)n3c2CCCC3)cc1 ?
TNF death inh: inactive; STAT1 inh: inactive; zVAD death inh: inactive; STAT3 inh: inactive; STAT3 act: inactive

How did COc1ccc(-c2ccc(Nc3ccc(C(=O)N4CCOCC4)cc3)nn2)cc1OC do in these assays?
TNF death inh: inactive; STAT1 inh: inactive; zVAD death inh: inactive; STAT3 inh: inactive; STAT3 act: inactive

What do the screens show for `O=C(NC(Nc1nc2ccc([N+](=O)[O-])cc2s1)(C(F)(F)F)C(F)(F)F)c1cccnc1`?
TNF death inh: inactive; STAT1 inh: 46; zVAD death inh: inactive; STAT3 inh: 71; STAT3 act: inactive

Results for CC(=O)c1sc(Nc2ccc(C)cc2)nc1C ?
TNF death inh: inactive; STAT1 inh: inactive; zVAD death inh: inactive; STAT3 inh: inactive; STAT3 act: inactive

How did COc1cc(/C=N/NC(=O)COc2ccc(C)cc2)ccc1OC(=O)c1cccs1 do in these assays?
TNF death inh: inactive; STAT1 inh: inactive; zVAD death inh: inactive; STAT3 inh: inactive; STAT3 act: inactive

How did O=S(=O)(c1ccccc1)N1CCCC1c1nc2ccccc2s1 (centres undefined) do in these assays?
TNF death inh: inactive; STAT1 inh: inactive; zVAD death inh: inactive; STAT3 inh: inactive; STAT3 act: inactive

How did COc1ccc(-c2cc3nc(C)n(N)c(=O)c3s2)cc1 do in these assays?
TNF death inh: inactive; zVAD death inh: inactive

What do the screens show for `Cc1nc(N2CCN(c3ccccn3)CC2)c2c(C)c(C(=O)Nc3ccc(F)cc3F)sc2n1`?
TNF death inh: inactive; STAT1 inh: inactive; zVAD death inh: inactive; STAT3 inh: inactive; STAT3 act: inactive

How did c1ccc(-c2csc3ncnc(NCCCN4CCOCC4)c23)cc1 do in these assays?
TNF death inh: inactive; STAT1 inh: inactive; zVAD death inh: inactive; STAT3 inh: inactive; STAT3 act: inactive

How did Cc1ccccc1Cn1nc(C)c(NC(=O)c2cc(-c3ccco3)on2)c1C do in these assays?
TNF death inh: inactive; STAT1 inh: inactive; zVAD death inh: inactive; STAT3 inh: inactive; STAT3 act: inactive

Results for COc1cc(C(=O)Oc2ccccc2/C=N/NC(=O)c2ccc(Cl)cc2Cl)cc(OC)c1OC ?
TNF death inh: inactive; STAT1 inh: inactive; zVAD death inh: inactive; STAT3 inh: inactive; STAT3 act: inactive

What do the screens show for `COc1ccc(/C=C2\SC(=S)N(CC(=O)N3CCN(C)CC3)C2=O)cc1`?
TNF death inh: inactive; zVAD death inh: inactive

Results for COCCNC(=O)c1ccc2c(c1)ncn2-c1ccc(F)c(F)c1 ?
TNF death inh: inactive; STAT1 inh: inactive; zVAD death inh: 75.2; STAT3 inh: inactive; STAT3 act: inactive

Results for O=C(Nc1ccc(C#Cc2ccccc2)cc1)C1CC1 ?
TNF death inh: inactive; STAT1 inh: inactive; zVAD death inh: inactive; STAT3 inh: inactive; STAT3 act: 143.3
